Assay results from ChEMBL document CHEMBL1147868, “Synthesis of novel triazole derivatives as inhibitors of cytochrome P450 14alpha-demethylase (CYP51)” (2007).
≈ marks a conversion by molar mass, not a printed value.

Experiments:
Assay type in all cases: functional
Candida parapsilosis = experiment: Antifungal activity against Candida parapsilosis ATCC 0306392 after 7 days by micro-broth dilution method; conditions: Lodderomyces parapsilosis, ATCC 0306392, 168 h
Procedure, shortened: (§1)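 Micro-broth dilution followed NCCLS methods, using an ATCC standard quality-control strain for C. parapsilosis and a clinical isolate for C. tropicalis. Compounds were dissolved in DMSO, serially diluted in growth medium and incubated at 35 C. MIC80 was the first well with about 80% growth reduction compared with the drug-free well.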

Candida albicans = experiment: Antifungal activity against Candida albicans ATCC Y0109 after 24 hrs by micro-broth dilution method
Procedure, shortened: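 An ATCC standard quality-control strain was included in each run of an NCCLS micro-broth dilution assay. Compounds were dissolved in DMSO, serially diluted in growth medium and incubated at 35 C. Reading was at 24 h, and MIC80 was the first well showing roughly 80% growth reduction versus the drug-free control.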

Candida tropicalis = experiment: Antifungal activity against Candida tropicalis after 7 days by micro-broth dilution method; conditions: 168 h; procedure, shortened: as §1
Cryptococcus neoformans = experiment: Antifungal activity against Cryptococcus neoformans ATCC BLS108 after 72 hrs by micro-broth dilution method
Procedure, shortened: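 This ATCC standard quality-control strain was tested in every assay by NCCLS microdilution. Test agents were dissolved in DMSO and serially diluted in growth medium. Cultures were incubated at 35 C and read at 72 h. MIC80 was the first well with approximately 80% reduced growth relative to the drug-free well.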

Aspergillus fumigatus = experiment: Antifungal activity against Aspergillus fumigatus after 7 days by micro-broth dilution method; conditions: 168 h
Procedure, shortened: (§2)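 Clinical isolates supplied by a hospital were tested by NCCLS broth microdilution. Compounds were dissolved in DMSO, serially diluted in growth medium, inoculated and incubated at 35 C. Growth was read at 7 days for filamentous fungi. MIC80 was taken as the first well with about 80% less growth than the drug-free well.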

Trichophyton rubrum = experiment: Antifungal activity against Trichophyton rubrum after 7 days by microbroth dilution method; conditions: 168 h; procedure, shortened: as §2
Fonsecaea compacta = experiment: Antifungal activity against Fonsecaea compacta after 7 days by micro-broth dilution method; conditions: 168 h; procedure, shortened: as §2
Microsporum = experiment: Antifungal activity against Microsporum gypseum after 7 days by micro-broth dilution method; conditions: 168 h; procedure, shortened: as §2

| SMILES | MIC80 (Candida parapsilosis) | MIC80 (Candida albicans) | MIC80 (Candida tropicalis) | MIC80 (Cryptococcus neoformans) | MIC80 (Aspergillus fumigatus) | MIC80 (Trichophyton rubrum) | MIC80 (Fonsecaea compacta) | MIC80 (Microsporum) |
| --- | --- | --- | --- | --- | --- | --- | --- | --- |
| O=C(Nc1ccc(N2CCN(CC(O)(Cn3cncn3)c3ccc(F)cc3F)CC2)c(F)c1)c1ccccc1F (stereo not given) | < 0.0039 µg/mL | 0.0152 µg/mL (≈ 0.0274 µM) | 0.0152 µg/mL (≈ 0.0274 µM) | 0.0152 µg/mL (≈ 0.0274 µM) | 4 µg/mL (≈ 7.21 µM) | 0.0152 µg/mL (≈ 0.0274 µM) | 0.0625 µg/mL (≈ 0.113 µM) | 0.0625 µg/mL (≈ 0.113 µM) |
| OC(Cn1cncn1)(Cn1cncn1)c1ccc(F)cc1F [FLUCONAZOLE] | 1 µg/mL (≈ 3.27 µM) | 4 µg/mL (≈ 13.1 µM) | 1 µg/mL (≈ 3.27 µM) | 1 µg/mL (≈ 3.27 µM) | 64 µg/mL (≈ 209 µM) | 0.25 µg/mL (≈ 0.816 µM) | 16 µg/mL (≈ 52.2 µM) | 0.25 µg/mL (≈ 0.816 µM) |
| COc1cccc(C(=O)Nc2ccc(N3CCN(CC(O)(Cn4cncn4)c4ccc(F)cc4F)CC3)c(F)c2)c1 (stereo not given) | 0.0152 µg/mL (≈ 0.0268 µM) | 0.0625 µg/mL (≈ 0.11 µM) | 0.0152 µg/mL (≈ 0.0268 µM) | 0.0152 µg/mL (≈ 0.0268 µM) | 1 µg/mL (≈ 1.76 µM) | 0.0152 µg/mL (≈ 0.0268 µM) | 0.25 µg/mL (≈ 0.441 µM) | 0.25 µg/mL (≈ 0.441 µM) |
| COc1ccc(C(=O)Nc2ccc(N3CCN(CC(O)(Cn4cncn4)c4ccc(F)cc4F)CC3)c(F)c2)cc1OC (stereo not given) | 0.0625 µg/mL (≈ 0.105 µM) | 0.0625 µg/mL (≈ 0.105 µM) | 0.0039 µg/mL (≈ 0.00654 µM) | 0.25 µg/mL (≈ 0.419 µM) | 1 µg/mL (≈ 1.68 µM) | 0.25 µg/mL (≈ 0.419 µM) | 0.25 µg/mL (≈ 0.419 µM) | 0.25 µg/mL (≈ 0.419 µM) |
| O=C(Nc1ccc(N2CCN(CC(O)(Cn3cncn3)c3ccc(F)cc3F)CC2)c(F)c1)c1ccccc1Br (stereo not given) | 0.0152 µg/mL (≈ 0.0247 µM) | 0.0625 µg/mL (≈ 0.102 µM) | 0.0152 µg/mL (≈ 0.0247 µM) | 0.0625 µg/mL (≈ 0.102 µM) | 1 µg/mL (≈ 1.62 µM) | 0.0039 µg/mL (≈ 0.00634 µM) | 0.25 µg/mL (≈ 0.406 µM) | 0.0625 µg/mL (≈ 0.102 µM) |
| O=C(Nc1ccc(N2CCN(CC(O)(Cn3cncn3)c3ccc(F)cc3F)CC2)c(F)c1)c1ccc(Cl)cc1Cl (stereo not given) | 0.0152 µg/mL (≈ 0.0251 µM) | 0.25 µg/mL (≈ 0.413 µM) | 0.0625 µg/mL (≈ 0.103 µM) | 0.0625 µg/mL (≈ 0.103 µM) | 0.25 µg/mL (≈ 0.413 µM) | 0.0625 µg/mL (≈ 0.103 µM) | 0.25 µg/mL (≈ 0.413 µM) | 0.0039 µg/mL (≈ 0.00644 µM) |
| O=C(Nc1ccc(N2CCN(CC(O)(Cn3cncn3)c3ccc(F)cc3F)CC2)c(F)c1)c1cccc(C(F)(F)F)c1 (stereo not given) | 0.0152 µg/mL (≈ 0.0251 µM) | 0.25 µg/mL (≈ 0.414 µM) | 0.25 µg/mL (≈ 0.414 µM) | 0.25 µg/mL (≈ 0.414 µM) | 4 µg/mL (≈ 6.62 µM) | 0.0625 µg/mL (≈ 0.103 µM) | 0.25 µg/mL (≈ 0.414 µM) | 0.0625 µg/mL (≈ 0.103 µM) |
| CCc1ccc(C(=O)Nc2ccc(N3CCN(CC(O)(Cn4cncn4)c4ccc(F)cc4F)CC3)c(F)c2)cc1 (stereo not given) | 4 µg/mL (≈ 7.08 µM) | 0.25 µg/mL (≈ 0.443 µM) | 0.0625 µg/mL (≈ 0.111 µM) | 0.0625 µg/mL (≈ 0.111 µM) | 1 µg/mL (≈ 1.77 µM) | 0.0625 µg/mL (≈ 0.111 µM) | 0.0625 µg/mL (≈ 0.111 µM) | 0.25 µg/mL (≈ 0.443 µM) |
| Cc1ccccc1C(=O)Nc1ccc(N2CCN(CC(O)(Cn3cncn3)c3ccc(F)cc3F)CC2)c(F)c1 (stereo not given) | 0.0152 µg/mL (≈ 0.0276 µM) | 0.0625 µg/mL (≈ 0.114 µM) | 0.0152 µg/mL (≈ 0.0276 µM) | 0.0625 µg/mL (≈ 0.114 µM) | 1 µg/mL (≈ 1.82 µM) | 0.0625 µg/mL (≈ 0.114 µM) | 0.25 µg/mL (≈ 0.454 µM) | 0.0152 µg/mL (≈ 0.0276 µM) |
| CCC(C)n1ncn(-c2ccc(N3CCN(c4ccc(OCC5COC(Cn6cncn6)(c6ccc(Cl)cc6Cl)O5)cc4)CC3)cc2)c1=O (stereo not given) [ITRACONAZOLE] | 0.25 µg/mL (≈ 0.354 µM) | 1 µg/mL (≈ 1.42 µM) | 0.25 µg/mL (≈ 0.354 µM) | 1 µg/mL (≈ 1.42 µM) | 1 µg/mL (≈ 1.42 µM) | 0.0152 µg/mL (≈ 0.0215 µM) | 0.25 µg/mL (≈ 0.354 µM) | 0.0152 µg/mL (≈ 0.0215 µM) |
| O=C(Nc1ccc(N2CCN(CC(O)(Cn3cncn3)c3ccc(F)cc3F)CC2)c(F)c1)c1ccc(F)cc1 (stereo not given) | 0.0039 µg/mL (≈ 0.00703 µM) | 0.0152 µg/mL (≈ 0.0274 µM) | 0.0152 µg/mL (≈ 0.0274 µM) | 0.0152 µg/mL (≈ 0.0274 µM) | 1 µg/mL (≈ 1.8 µM) | 0.25 µg/mL (≈ 0.451 µM) | 0.0625 µg/mL (≈ 0.113 µM) | 0.0152 µg/mL (≈ 0.0274 µM) |
| C[C@@H](c1ncncc1F)[C@](O)(Cn1cncn1)c1ccc(F)cc1F [VORICONAZOLE] | 1 µg/mL (≈ 2.86 µM) | 0.0152 µg/mL (≈ 0.0435 µM) | 0.25 µg/mL (≈ 0.716 µM) | 0.0152 µg/mL (≈ 0.0435 µM) | > 64 µg/mL | 0.0039 µg/mL (≈ 0.0112 µM) | 0.0152 µg/mL (≈ 0.0435 µM) | 0.0039 µg/mL (≈ 0.0112 µM) |
| COc1cc(C(=O)Nc2ccc(N3CCN(CC(O)(Cn4cncn4)c4ccc(F)cc4F)CC3)c(F)c2)cc(OC)c1OC (stereo not given) | 0.0625 µg/mL (≈ 0.0997 µM) | 0.25 µg/mL (≈ 0.399 µM) | 0.0625 µg/mL (≈ 0.0997 µM) | 1 µg/mL (≈ 1.6 µM) | 4 µg/mL (≈ 6.38 µM) | > 64 µg/mL | 4 µg/mL (≈ 6.38 µM) | 1 µg/mL (≈ 1.6 µM) |
| O=C(Nc1ccc(N2CCN(CC(O)(Cn3cncn3)c3ccc(F)cc3F)CC2)c(F)c1)c1cccc(Br)c1 (stereo not given) | 0.0625 µg/mL (≈ 0.102 µM) | 0.0625 µg/mL (≈ 0.102 µM) | 0.0625 µg/mL (≈ 0.102 µM) | 0.25 µg/mL (≈ 0.406 µM) | 4 µg/mL (≈ 6.5 µM) | 0.0625 µg/mL (≈ 0.102 µM) | 0.25 µg/mL (≈ 0.406 µM) | 0.25 µg/mL (≈ 0.406 µM) |
| O=C(Nc1ccc(N2CCN(CC(O)(Cn3cncn3)c3ccc(F)cc3F)CC2)c(F)c1)c1cccc(Cl)c1 (stereo not given) | 0.0152 µg/mL (≈ 0.0266 µM) | 0.25 µg/mL (≈ 0.438 µM) | 0.0625 µg/mL (≈ 0.109 µM) | 0.25 µg/mL (≈ 0.438 µM) | 4 µg/mL (≈ 7.01 µM) | 0.0625 µg/mL (≈ 0.109 µM) | 0.25 µg/mL (≈ 0.438 µM) | 0.0625 µg/mL (≈ 0.109 µM) |
